Results published in ChEMBL document CHEMBL1148135, “Constituents of Chinese propolis and their antiproliferative activities” (J Nat Prod, 2002).
Counter-ions that a name gives are not always drawn. Active and inactive are the calls of the source. No cut-off for these calls is given here.

Legend:
[1] = Antiproliferative activity against mouse B16-BL6 cells after 72 hrs by MTT assay; format: functional, cell-based; conditions: B16-BL6, 72 h
Summary of the method: (§1)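 Cells kept in Eagle's MEM with 10% fetal calf serum. 2500 cells per well were left to attach for 24 h at 37 °C under 5% CO2, then given varying concentrations for 72 h. Samples were dissolved in DMSO and diluted in medium (DMSO <0.1%). After 2 h with MTT, formazan was read at 550 nm. EC50 was taken from the mean of four wells.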

[2] = system: HT-1080; experiment: Antiproliferative activity against human HT1080 cells after 72 hrs by MTT assay; format: functional, cell-based; conditions: HT-1080, 72 h; summary of the method: as §1
[3] = system: A549; experiment: Antiproliferative activity against human A549 cells after 72 hrs by MTT assay; format: functional, cell-based; conditions: A549, 72 h; summary of the method: as §1
[4] = system: HeLa; experiment: Antiproliferative activity against human HeLa cells after 72 hrs by MTT assay; format: functional, cell-based; summary of the method: as §1
[5] = Antiproliferative activity against mouse 26-L5 cells after 72 hrs by MTT assay; format: functional, cell-based
Summary of the method: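 Murine colon 26-L5 carcinoma cells kept in RPMI with 10% fetal calf serum. 2500 cells per well were left to attach for 24 h at 37 °C under 5% CO2, then exposed for 72 h to varying concentrations in medium, from a DMSO stock (<0.1% DMSO). MTT was added for 2 h and formazan read at 550 nm. EC50 was taken from the mean of four wells.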

[6] = DPPH radical scavenging activity after 30 mins; format: functional
Summary of the method: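 Samples in EtOH were vortexed with an equal volume of DPPH solution ([…] before mixing). Absorbance was read at 520 nm after 30 min.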

SMILES | EC50 [1] [µM] | EC50 [2] [µM] | EC50 [3] [µM] | EC50 [4] [µM] | EC50 [5] [µM] | Activity [6]
CC[C@H](C)C(=O)O[C@H]1C(=O)c2c(O)cc(O)cc2O[C@@H]1c1ccccc1 | 185 | 143 | 160 | 116 | 78.9 | –
O=c1cc(-c2ccccc2)oc2cc(O)c(C/C=C/c3ccccc3)c(O)c12 | > 270 | > 270 | > 270 | > 270 | > 270 | –
O=c1cc(-c2ccc(O)cc2)oc2cc(O)cc(O)c12 [APIGENIN] | 31.6 | 36.6 | 101 | 92.7 | 25 | –
O=C(/C=C/c1ccc(O)c(O)c1)OCc1ccccc1 [BENZYL CAFFEATE] | 9.78 | 9.74 | 35 | 2.33 | 1.01 | Active
COc1cc(/C=C/C(=O)OCc2ccccc2)ccc1O [BENZYL FERULATE] | 63.7 | 46.7 | 92.8 | 51.1 | 46.4 | –
O=C(/C=C/c1ccc(O)c(O)c1)OCCc1ccccc1 [CAFFEIC ACID PHENETHYL ESTER] | 6.79 | 9.5 | 27.9 | 2.36 | 0.3 | Active
O=c1cc(-c2ccccc2)oc2cc(O)cc(O)c12 [CHRYSIN] | 74.4 | 94.9 | 233 | 111 | 109 | –
COc1cccc2c1C(=O)c1c(O)c3c(c(O)c1C2=O)C[C@@](O)(C(=O)CO)C[C@@H]3O[C@H]1C[C@H](N)[C@H](O)[C@H](C)O1 [DOXORUBICIN HYDROCHLORIDE] | 0.11 | 0.02 | 0.04 | 0.02 | 0.02 | –
O=c1[nH]cc(F)c(=O)[nH]1 [FLUOROURACIL] | 1.23 | 1.38 | 3.61 | 0.23 | 0.31 | –
O=c1c(O)c(-c2ccccc2)oc2cc(O)cc(O)c12 [GALANGIN] | 26.8 | 35.7 | 93.6 | 79 | 19.2 | –
COc1ccc(/C=C/C(=O)O)cc1O [ISOFERULIC ACID] | > 515 | > 515 | > 515 | > 515 | > 515 | –
COc1cc(O)c2c(=O)c(O)c(-c3ccccc3)oc2c1 [IZALPININ] | > 350 | > 350 | > 350 | 106 | 30.3 | –
COc1ccc(/C=C/C(=O)O)cc1OC [O,O'-DIMETHYLCAFFEIC ACID] | > 480 | > 480 | > 480 | > 480 | > 480 | –
O=C1C[C@@H](c2ccccc2)Oc2cc(O)cc(O)c21 [PINOCEMBRIN] | 68 | 92.4 | 229 | 108 | 75.6 | –
COc1cc(O)c2c(c1)O[C@H](c1ccccc1)CC2=O [PINOSTROBIN] | 111 | 156 | > 370 | 202 | 128 | –
COc1cc(O)c2c(=O)cc(-c3ccccc3)oc2c1 [TECHTOCHRYSIN] | 226 | 358 | > 370 | > 370 | 273 | –
